17 molecules from ChEMBL document CHEMBL1268822, “Synthesis and biological evaluation of indolyl glyoxylamides as a new class of antileishmanial agents” (Bioorg Med Chem Lett, 2010) can be followed below.

One data set has as its system Leishmania donovani. Description: Antileishmanial activity against Leishmania donovani amastigotes infected in mouse J774A1 cells assessed as inhibition of parasite growth after 72 hrs by luciferase reporter gene assay. It counts as functional, organism-based. Particulars: J774.A1, 72 h. The procedure, abridged:
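J774A.1 macrophages seeded at 4 × 10⁴ cells/well in RPMI-1640 with 10% fetal calf serum, 37 °C CO₂, 24 h. Stationary-phase promastigotes then added at 4 × 10⁵/well and left to convert to intracellular amastigotes. Medium replaced with compound at 0.62–40 µM for 72 h at 37 °C. Steady Glo luciferase luminescence, growth inhibition relative to untreated controls.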
On the technique in general: A reporter such as luciferase makes a cellular process visible.

Data set [1] is described as follows: Toxicity in mouse J774A1 cells. It counts as cell-based, J774.A1.
Data set [2] in a line: (§1) Selectivity index, ratio of CC50 for mouse J774A1 cells to IC50 for Leishmania donovani amastigotes. It counts as functional, J774.A1. The procedure, abridged: (§2)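 Ratio of CC50 in J-774 A-1 cells to IC50 against L. donovani amastigotes.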
In a further data set the test system is J774.A1. The data set is described as §1. It counts as functional. An outline of the steps: as §2

One may read the IC50 as the concentration at which inhibition is half-maximal. What is called CC50 is the concentration at which the toxic effect on the cells reaches its halfway point. In the case of `COC(=O)[C@@H]1Cc2c([nH]c3ccccc23)[C@@H](c2ccc(Cl)cc2)N1C(=O)C(=O)c1c[nH]c2ccccc12`, the IC50 with Leishmania donovani was determined as 4.36 µM. Also, the midpoint of cytotoxicity in data set [1], the CC50, lay at 11.3 µM. Besides, the “Selectivity Index” value in data set [2] turned out to be 2.6.
The corresponding values for `COC(=O)[C@@H]1Cc2c([nH]c3ccccc23)[C@@H](c2ccccc2Br)N1C(=O)C(=O)c1c[nH]c2ccc(Br)cc12` are 4.09 µM, 7.25 µM and 1.77.
Taken in the same sequence, the figures for `COC(=O)[C@@H]1Cc2c([nH]c3ccccc23)[C@@H](c2ccc(Cl)cc2)N1C(=O)C(=O)c1c[nH]c2ccc(Br)cc12` were 4.02 µM, 7.64 µM and 1.9.
Taken in the same sequence, the figures for `COC(=O)[C@@H]1Cc2c([nH]c3ccccc23)[C@@H](c2ccc(C)cc2)N1C(=O)C(=O)c1c[nH]c2ccc(Br)cc12` were 4.79 µM, 8.83 µM and 1.84.
For the molecule `CCc1ccc([C@H]2c3[nH]c4ccccc4c3C[C@H](C(=O)OC)N2C(=O)C(=O)c2c[nH]c3ccccc23)cc1`, the half-maximal inhibitory concentration (IC50) with Leishmania donovani was determined as 8.04 µM. This molecule also gave a CC50 in data set [1] of 30.9 µM. For the same molecule, in data set [2], the “Selectivity Index” value is given as 3.84.
Taken in the same sequence, the figures for `COC(=O)[C@H]1Cc2c([nH]c3ccccc23)[C@@H](c2ccc(C(C)C)cc2)N1C(=O)C(=O)c1c[nH]c2ccc(Br)cc12` were 3.91 µM, 7.77 µM and 1.99.
Turning to `COC(=O)[C@@H]1Cc2c([nH]c3ccccc23)[C@H](c2ccc(C)cc2)N1C(=O)C(=O)c1c[nH]c2ccccc12`, in the data set with Leishmania donovani, the IC50 was found to be 7.37 µM. It took 27.4 µM to reach half-maximal cytotoxicity in data set [1] (CC50). Also, the “Selectivity Index” value in data set [2] is recorded as 3.72.
Taken in the same sequence, the figures for `COC(=O)[C@H]1Cc2c([nH]c3ccccc23)[C@@H](c2ccc(C(C)C)cc2)N1C(=O)C(=O)c1c[nH]c2ccccc12` were 6.74 µM, 32.6 µM and 4.84.
Taken in the same sequence, the figures for `CCc1ccc([C@@H]2c3[nH]c4ccccc4c3C[C@H](C(=O)OC)N2C(=O)C(=O)c2c[nH]c3ccccc23)cc1` were 5.17 µM, 163 µM and 31.48.
Regarding `COC(=O)[C@H]1Cc2c([nH]c3ccccc23)[C@H](c2ccc(C(C)C)cc2)N1C(=O)C(=O)c1c[nH]c2ccc(Br)cc12`, in the data set with Leishmania donovani, the IC50 amounted to 4.44 µM. This molecule also returned a CC50 in data set [1] of 9.04 µM. Also, in data set [2], the “Selectivity Index” value is 2.04.
Taken in the same sequence, the figures for `COC(=O)[C@@H]1Cc2c([nH]c3ccccc23)[C@@H](c2ccccc2Br)N1C(=O)C(=O)c1c[nH]c2ccccc12` were 3.79 µM, 30.1 µM and 7.94.
The corresponding values for `CCc1ccc([C@H]2c3[nH]c4ccccc4c3C[C@H](C(=O)OC)N2C(=O)C(=O)c2c[nH]c3ccc(Br)cc23)cc1` are 5.86 µM, 9.48 µM and 1.62.
The corresponding values for `CCc1ccc([C@@H]2c3[nH]c4ccccc4c3C[C@H](C(=O)OC)N2C(=O)C(=O)c2c[nH]c3ccc(Br)cc23)cc1` are 5.36 µM, 11.6 µM and 2.17.
As for sodium stibogluconate, the Selectivity Index in the data set on J774.A1 worked out at 5.53.
For `COC(=O)[C@@H]1Cc2c([nH]c3ccccc23)[C@@H](c2ccc(C)cc2)N1C(=O)C(=O)c1c[nH]c2ccccc12`, the IC50 with Leishmania donovani was 6.79 µM. Also, the CC50 in data set [1] came out at 34.4 µM. Besides, in data set [2], the “Selectivity Index” value is 5.07.
The corresponding values for `COC(=O)[C@H]1Cc2c([nH]c3ccccc23)[C@H](c2ccc(C(C)C)cc2)N1C(=O)C(=O)c1c[nH]c2ccccc12` are 6.02 µM, 15.1 µM and 2.51.
The corresponding values for `COC(=O)[C@@H]1Cc2c([nH]c3ccccc23)[C@H](c2ccc(C)cc2)N1C(=O)C(=O)c1c[nH]c2ccc(Br)cc12` are 5.18 µM, 10.1 µM and 1.95.
